Source: ChEMBL document CHEMBL3877264, “Quinolidene-rhodanine conjugates: Facile synthesis and biological evaluation” (Eur J Med Chem, 2017)
In brackets after ≈: the same amount, converted by molar mass.

Assays:
Aspergillus flavus = test: Antifungal activity against Aspergillus flavus NCIM 539 by standard agar method; type: functional
Method in brief: (§1)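 MICs determined by standard agar method; DMSO as solvent control.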

[1] = tested on: Mycobacterium tuberculosis; test: Growth inhibition of Mycobacterium bovis BCG ATCC 35743 at active stage at 100 ug/ml measured after 8 days by nitrate reductase dye based two fold dilution method relative to control; type: functional; details: BCG str. ATCC 35743, 192 h, read-out: GI
[2] = tested on: Mycobacterium tuberculosis; test: Growth inhibition of Mycobacterium tuberculosis H37Ra ATCC 25177 at dormant stage at 0.78 ug/ml measured after 12 days by XTT dye based two fold dilution method relative to control; type: functional; details: H37Ra ATCC 25177, 288 h, read-out: GI
Method in brief: (§2)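 MTB H37Ra was grown in Dubos medium, then exposed in Mycobacterium pheli minimal medium (pH 6.6) to compounds dissolved in DMSO. The assay ended on day 8 (active) or day 12 (dormant). Viable cells were measured by XTT reduction menadione assay at 470 nm, blank-corrected, relative to vehicle control. Triplicates were expressed as mean ± SD. MIC came from dose-response curves.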

Staphylococcus aureus [3] = test: Growth inhibition of Staphylococcus aureus NCIM 2010 at 3 ug/ml measured after 12 hrs relative to control; type: functional; details: NCIM 2010, 12 h, read-out: GI
Method in brief: (§3)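 Bacteria grown in LB at 37 °C and 180 rpm to OD 1. Compounds added to wells, then 0.1% inoculum of 1 OD culture (620 nm). Growth read as OD at 620 nm after 8 h for gram-negative and after 12 h for gram-positive strains.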

Pseudomonas fluorescens [4] = test: Growth inhibition of Pseudomonas fluorescens NCIM 2036 at 30 ug/ml measured after 8 hrs relative to control; type: functional; details: NCIM 2036, 8 h, read-out: GI; method in brief: as §3
[5] = tested on: Mycobacterium tuberculosis; test: Growth inhibition of Mycobacterium bovis BCG ATCC 35743 at active stage at 0.78 ug/ml measured after 8 days by nitrate reductase dye based two fold dilution method relative to control; type: functional; details: BCG str. ATCC 35743, 192 h, read-out: GI
Method in brief: (§4)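 M. bovis BCG was grown in Dubos medium and assayed in Mycobacterium pheli minimal medium (pH 6.6), with compounds from DMSO stocks. Incubation lasted 8 days for active and 12 days for dormant cultures. Viability was read by nitrate reductase at 540 nm against cell-free blanks, with vehicle set as 100% growth. Primary screen was at 30, 10 and 3 µg/ml, in triplicate, mean ± SD. MIC was taken from dose-response curves.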

[6] = tested on: Mycobacterium tuberculosis; test: Growth inhibition of Mycobacterium bovis BCG ATCC 35743 at dormant stage measured after 12 days by nitrate reductase dye based two fold dilution method; type: functional; details: BCG str. ATCC 35743, 288 h; method in brief: as §4
[7] = Selectivity index, ratio of GI50 for human HeLa cells to MIC for Mycobacterium tuberculosis H37Ra ATCC 25177 at dormant stage; type: toxicity, cell-based; details: read-out: Selectivity Index
Method in brief: (§5)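 SI is the cell-line GI50 divided by the dormant-stage mycobacterial MIC. […] THP-1 macrophages were PMA-differentiated for 24 h.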

[8] = Cytotoxicity against human A549 cells assessed as growth inhibition at 100 ug/ml measured after 48 hrs by MTT assay relative to control; type: toxicity, cell-based; details: read-out: GI
Bacillus subtilis = test: Growth inhibition of Bacillus subtilis NCIM 2079 at 10 ug/ml measured after 12 hrs relative to control; type: functional; details: NCIM 2079, 12 h, read-out: GI; method in brief: as §3
Pseudomonas fluorescens [9] = test: Growth inhibition of Pseudomonas fluorescens NCIM 2036 at 10 ug/ml measured after 8 hrs relative to control; type: functional; details: NCIM 2036, 8 h, read-out: GI; method in brief: as §3
[10] = tested on: Mycobacterium tuberculosis; test: Growth inhibition of Mycobacterium bovis BCG ATCC 35743 at dormant stage at 10 ug/ml measured after 12 days by nitrate reductase dye based two fold dilution method relative to control; type: functional; details: BCG str. ATCC 35743, 288 h, read-out: GI; method in brief: as §4
[11] = tested on: Mycobacterium tuberculosis; test: Growth inhibition of Mycobacterium tuberculosis H37Ra ATCC 25177 at dormant stage at 6.25 ug/ml measured after 12 days by XTT dye based two fold dilution method relative to control; type: functional; details: H37Ra ATCC 25177, 288 h, read-out: GI; method in brief: as §2
[12] = tested on: Mycobacterium tuberculosis; test: Growth inhibition of Mycobacterium tuberculosis H37Ra ATCC 25177 at active stage at 25 ug/ml measured after 8 days by XTT dye based two fold dilution method relative to control; type: functional; details: H37Ra ATCC 25177, 192 h, read-out: GI; method in brief: as §2
[13] = tested on: Mycobacterium tuberculosis; test: Growth inhibition of Mycobacterium bovis BCG ATCC 35743 at dormant stage at 3.13 ug/ml measured after 12 days by nitrate reductase dye based two fold dilution method relative to control; type: functional; details: BCG str. ATCC 35743, 288 h, read-out: GI; method in brief: as §4
Escherichia coli = test: Growth inhibition of Escherichia coli NCIM 2688 at 30 ug/ml measured after 8 hrs relative to control; type: functional; details: NCIM 2688, 8 h, read-out: GI; method in brief: as §3
[14] = Cytotoxicity against […]-differentiated human THP1 cells measured after 48 hrs by MTT assay; type: toxicity, cell-based, THP-1
Method in brief: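 MTT assay with 48 h compound exposure. THP-1 macrophages made by 24 h PMA treatment. Each concentration tested in triplicate in one experiment. % cytotoxicity = (control−test)/(control−blank)×100, with control = cells + DMSO and blank = medium without cells. IC50 from % survival versus concentration plots.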

[15] = tested on: Mycobacterium tuberculosis; test: Growth inhibition of Mycobacterium bovis BCG ATCC 35743 at active stage at 25 ug/ml measured after 8 days by nitrate reductase dye based two fold dilution method relative to control; type: functional; details: BCG str. ATCC 35743, 192 h, read-out: GI; method in brief: as §4
Staphylococcus aureus [16] = test: Growth inhibition of Staphylococcus aureus NCIM 2010 at 10 ug/ml measured after 12 hrs relative to control; type: functional; details: NCIM 2010, 12 h, read-out: GI; method in brief: as §3
[17] = Selectivity index, ratio of GI50 for human THP1 cells to MIC for Mycobacterium tuberculosis H37Ra ATCC 25177 at dormant stage; type: toxicity, cell-based, THP-1; details: read-out: Selectivity Index; method in brief: as §5
[18] = tested on: Mycobacterium tuberculosis; test: Growth inhibition of Mycobacterium tuberculosis H37Ra ATCC 25177 at dormant stage at 1.56 ug/ml measured after 12 days by XTT dye based two fold dilution method relative to control; type: functional; details: H37Ra ATCC 25177, 288 h, read-out: GI; method in brief: as §2
[19] = tested on: Mycobacterium tuberculosis; test: Growth inhibition of Mycobacterium bovis BCG ATCC 35743 at active stage at 50 ug/ml measured after 8 days by nitrate reductase dye based two fold dilution method relative to control; type: functional; details: BCG str. ATCC 35743, 192 h, read-out: GI
[20] = Cytotoxicity against human HeLa cells at 100 ug/ml assessed as growth inhibition measured after 48 hrs by MTT assay relative to control; type: toxicity, cell-based; details: read-out: GI
[21] = tested on: Mycobacterium tuberculosis; test: Growth inhibition of Mycobacterium bovis BCG ATCC 35743 at active stage at 3.13 ug/ml measured after 8 days by nitrate reductase dye based two fold dilution method relative to control; type: functional; details: BCG str. ATCC 35743, 192 h, read-out: GI; method in brief: as §4
Aspergillus niger = test: Antifungal activity against Aspergillus niger NCIM 1196 by standard agar method; type: functional; method in brief: as §1
[22] = tested on: Mycobacterium tuberculosis; test: Growth inhibition of Mycobacterium tuberculosis H37Ra ATCC 25177 at dormant stage at 12.5 ug/ml measured after 12 days by XTT dye based two fold dilution method relative to control; type: functional; details: H37Ra ATCC 25177, 288 h, read-out: GI
[23] = tested on: Mycobacterium tuberculosis; test: Growth inhibition of Mycobacterium bovis BCG ATCC 35743 at active stage at 6.25 ug/ml measured after 8 days by nitrate reductase dye based two fold dilution method relative to control; type: functional; details: BCG str. ATCC 35743, 192 h, read-out: GI; method in brief: as §4
[24] = tested on: Mycobacterium tuberculosis; test: Growth inhibition of Mycobacterium bovis BCG ATCC 35743 at dormant stage at 0.78 ug/ml measured after 12 days by nitrate reductase dye based two fold dilution method relative to control; type: functional; details: BCG str. ATCC 35743, 288 h, read-out: GI; method in brief: as §4

SMILES | MIC (Aspergillus flavus) | inhibition of growth at 100 µg/mL [1] | inhibition of growth at 0.78 µg/mL [2] | inhibition of growth at 3 µg/mL (Staphylococcus aureus [3]) | inhibition of growth at 30 µg/mL (Pseudomonas fluorescens [4]) | inhibition of growth at 0.78 µg/mL [5] | IC50 [6] | IC90 [6] | selectivity ratio [7] | inhibition at 48 h, 100 ug/ml [8] | inhibition of growth at 10 µg/mL (Bacillus subtilis) | inhibition of growth at 10 µg/mL (Pseudomonas fluorescens [9]) | inhibition of growth at 10 µg/mL [10] | inhibition of growth at 6.25 µg/mL [11] | inhibition of growth at 25 µg/mL [12] | inhibition of growth at 3.13 µg/mL [13] | inhibition of growth at 30 µg/mL (Escherichia coli) | GI50 at 48 h [14] | inhibition of growth at 25 µg/mL [15] | inhibition of growth at 10 µg/mL (Staphylococcus aureus [16]) | further results
Cc1cccc2cc(/C=C3\SC(=S)NC3=O)c(Cl)nc12 | 100 µg/mL (≈ 312 µM) | 93.2% | -16.1% | -3.27% | 59% | -28.7% | 5.1 µg/mL (≈ 15.9 µM) | 9.5 µg/mL (≈ 29.6 µM) | 7.8 | 32.9% | -0.291% | 22.9% | -5.12% | 38.3% | 105% | -5.18% | 39.9% | > 100 µg/mL | 99.3% | -9.23% | selectivity ratio [17]: 7.8; inhibition of growth at 1.56 µg/mL [18]: -17.5%; inhibition of growth at 50 µg/mL [19]: 98.4%; inhibition at 48 h, 100 ug/ml [20]: 32.1%; inhibition of growth at 3.13 µg/mL [21]: -17.7%; MIC (Aspergillus niger): 150 µg/mL (≈ 468 µM); inhibition of growth at 12.5 µg/mL [22]: 49.2%; inhibition of growth at 6.25 µg/mL [23]: 87.8%; inhibition of growth at 0.78 µg/mL [24]: -16.3%
COc1ccc2nc(Cl)c(/C=C3\SC(=S)NC3=O)cc2c1 | 100 µg/mL (≈ 297 µM) | 86.3% | -36% | 68.7% | 70.9% | -67.9% | 2.9 µg/mL (≈ 8.61 µM) | 6.8 µg/mL (≈ 20.2 µM) | 20.8 | 22.2% | 22.7% | 81.8% | -14% | 27.4% | 90.2% | -4.93% | 61.2% | > 100 µg/mL | 88.2% | 99.8% | selectivity ratio [17]: 20.8; inhibition of growth at 1.56 µg/mL [18]: -25.3%; inhibition of growth at 50 µg/mL [19]: 97.3%; inhibition at 48 h, 100 ug/ml [20]: 31.3%; inhibition of growth at 3.13 µg/mL [21]: 14.9%; MIC (Aspergillus niger): 150 µg/mL (≈ 445 µM); inhibition of growth at 12.5 µg/mL [22]: 72.7%; inhibition of growth at 6.25 µg/mL [23]: 95.7%; inhibition of growth at 0.78 µg/mL [24]: -31.1%
O=C1NC(=S)S/C1=C\c1cc2cc(Cl)ccc2nc1Cl | 125 µg/mL (≈ 366 µM) | 98.4% | -27.1% | 101% | 99.8% | 7.4% | 1.3 µg/mL (≈ 3.81 µM) | 2.2 µg/mL (≈ 6.45 µM) | 15.6 | 26.9% | 92.5% | 101% | 99.6% | 89.5% | 100% | 100% | 92.8% | > 100 µg/mL | 99.9% | 114% | selectivity ratio [17]: 15.6; inhibition of growth at 1.56 µg/mL [18]: 32.4%; inhibition of growth at 50 µg/mL [19]: 99.7%; inhibition at 48 h, 100 ug/ml [20]: 45.5%; inhibition of growth at 3.13 µg/mL [21]: 98.9%; MIC (Aspergillus niger): 150 µg/mL (≈ 440 µM); inhibition of growth at 12.5 µg/mL [22]: 70.3%; inhibition of growth at 6.25 µg/mL [23]: 100%; inhibition of growth at 0.78 µg/mL [24]: -9.1%
O=C1NC(=S)S/C1=C\c1cc2cc(F)ccc2nc1Cl | 12.5 µg/mL (≈ 38.5 µM) | 97.7% | -24.1% | 45.3% | 50.2% | -54.6% | 3.9 µg/mL (≈ 12 µM) | 5.2 µg/mL (≈ 16 µM) | 5.6 | 40% | 2.58% | 54.6% | 16.9% | 73.1% | 101% | 25.5% | 46.4% | > 100 µg/mL | 99% | 71.3% | selectivity ratio [17]: 5.6; inhibition of growth at 1.56 µg/mL [18]: -0.73%; inhibition of growth at 50 µg/mL [19]: 99%; inhibition at 48 h, 100 ug/ml [20]: 20%; inhibition of growth at 3.13 µg/mL [21]: 71.3%; MIC (Aspergillus niger): 25 µg/mL (≈ 77 µM); inhibition of growth at 12.5 µg/mL [22]: 87.3%; inhibition of growth at 6.25 µg/mL [23]: 99.5%; inhibition of growth at 0.78 µg/mL [24]: -38.3%
